Consider 44 compounds from ChEMBL document CHEMBL4316595, “Synthesis and structure-activity relationship studies of parthenolide derivatives as potential anti-triple negative breast cancer agents” (Eur J Med Chem, 2019).

For test [1], the system named is Bcap37. The test is described as follows: Antiproliferative activity against human Bcap37 cells measured after 72 hrs by MTT assay. The format is functional, cell-based. Conditions: Bcap37, 72 h. The gist of the method: (§1)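 MTT antiproliferation assay on human breast cancer lines MDA-MB-231, SUM-159, MCF-7 and Bcap-37 and on mouse 4T1 breast cancer cells. IC50 values were taken from the MTT read-out. Adriamycin served as the positive control.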

Test [2] concerns SUM-159-PT. The test is described as follows: Antiproliferative activity against human SUM159 cells measured after 72 hrs by MTT assay. The format is functional, cell-based. The method, boiled down:
as §1

Test [3] relates to MCF7. The test is described as follows: Antiproliferative activity against human MCF7 cells measured after 72 hrs by MTT assay. The format is functional, cell-based. Conditions: MCF7, 72 h. The gist of the method: as §1
Test [4] concerns MDA-MB-231. The test is described as follows: Antiproliferative activity against human MDA-MB-231 cells measured after 72 hrs by MTT assay. The format is functional, cell-based. Conditions: MDA-MB-231, 72 h. The gist of the method: as §1
(Formazan colour is commonly taken as a measure of viable cells.)

For test [5], the system named is 4T1. The test is described as follows: Antiproliferative activity against mouse 4T1 cells measured after 72 hrs by MTT assay. The format is functional, cell-based. Conditions: 4T1, 72 h. The gist of the method:
as §1

Test [6] deals with MDA-MB-231. The test is described as follows: Potency index, ratio of parthenolide IC50 to test compound IC50 for human MDA-MB-231 cells. The format is functional.
Test [7] deals with SUM-159-PT. The test is described as follows: Induction of apoptosis in human SUM159 cells assessed as late apoptotic cells at 0.5 uM measured after 48 hrs by Annexin-V APC/propidium iodide staining based flow cytometry (reference value: 1.45%). The format is functional. The gist of the method:
(§2)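 SUM-159 cells were exposed at 0, 0.2 and 0.5 µM, then stained with annexin V/PI and analysed by flow cytometry. Early apoptosis was annexin V+/PI−, late apoptosis annexin V+/PI+, and total apoptosis was the sum of the two.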

Test [8] deals with SUM-159-PT. The test is described as follows: Induction of apoptosis in human SUM159 cells assessed as early apoptotic cells at 0.5 uM measured after 48 hrs by Annexin-V APC/propidium iodide staining based flow cytometry (reference value: 2.5%). The format is functional. The gist of the method:
as §2
(A flow cytometer gives signals particle by particle.)

Test [9] concerns SUM-159-PT. The test is described as follows: Induction of apoptosis in human SUM159 cells assessed as viable cells at 0.5 uM measured after 48 hrs by Annexin-V APC/propidium iodide staining based flow cytometry (reference value: 95.9%). The format is functional. Conditions: read-out: Activity. The method, boiled down: as §2
The test system of test [10] is SUM-159-PT. The test is described as follows: Induction of apoptosis in human SUM159 cells assessed as necrotic cells at 0.5 uM measured after 48 hrs by Annexin-V APC/propidium iodide staining based flow cytometry (reference value: 0.152%). The format is functional. The method, boiled down:
as §2

The IC50 is the concentration that gives 50% inhibition. On to `C=C1C(=O)O[C@H]2[C@H]1CC/C(COC(=O)/C=C/c1ccccc1C(F)(F)F)=C\CC[C@@]1(C)O[C@@H]21`, for which the IC50 in test [1] turned out to be 1890 nM; in test [2], 850 nM; in test [3] it was 2010 nM; in test [4], 740 nM; in [5], 1160 nM.
Taken in the same sequence, the figures for `C=C1C(=O)O[C@H]2[C@H]1CC/C(COC(=O)/C=C/c1ccccc1OC)=C\CC[C@@]1(C)O[C@@H]21` were 680 nM, 350 nM, 420 nM, 460 nM and 520 nM.
As for `C=C1C(=O)O[C@H]2[C@H]1CC/C(COC(=O)/C=C/c1cc(OC)ccc1OC)=C\CC[C@@]1(C)O[C@@H]21`, the IC50 in [1] came out at 550 nM; in test [2], 260 nM; in [3] it was 260 nM; in test [4], 260 nM; in [5], 340 nM. In addition, the “Ratio IC50” value in test [6] came out at 14.
As to `C=C1C(=O)O[C@H]2[C@H]1CC/C(COC(=O)/C=C/c1ccccc1OCC)=C\CC[C@@]1(C)O[C@@H]21`, the IC50 in test [1] amounted to 420 nM; in test [2], 210 nM; in test [3] it was 290 nM; in test [4], 340 nM; in [5], 180 nM. Further, the “Ratio IC50” value in [6] was 10.
Consider `C=C1C(=O)O[C@H]2[C@H]1CC/C(COC(=O)/C=C/c1ccccc1)=C\CC[C@@]1(C)O[C@@H]21`, for which, in [6], the “Ratio IC50” value came out at 2. Further, half-maximal inhibition in test [4] (IC50) required 1350 nM.
As for `C=C1C(=O)O[C@@H]2C3O[C@]3(C)CC/C=C(\C)CC[C@@H]12` (stereo partly drawn), the values for the Activity in test [7], in test [8] and in [10] were 1.1%, 2.49% and 0.049%, respectively. Moreover, the IC50 was 4630 nM in test [1]; 3060 nM in test [2]; 2680 nM in test [3]; 3480 nM in test [4]; 4090 nM in [5]. Further, the viability at 0.5 µM in test [9] worked out at 96.4%.
Take `C=C1C(=O)O[C@H]2[C@H]1CC/C(COC(=O)/C=C/c1cccc(C(F)(F)F)c1)=C\CC[C@@]1(C)O[C@@H]21`: the IC50 in [1] came to 1860 nM; in test [2], 640 nM; in test [3], 2150 nM; in test [4], 830 nM; in [5], 1480 nM.
As to `C=C1C(=O)O[C@H]2[C@H]1CC/C(COC(=O)/C=C/c1ccc(Cl)cc1)=C\CC[C@@]1(C)O[C@@H]21`, it took 1220 nM to reach half-maximal inhibition in test [4] (IC50).
On the same count and under the same terms, as for `C=C1C(=O)O[C@H]2[C@H]1CC/C(COC(=O)/C(=C/c1cc(OC)ccc1OC)c1ccc(OC)cc1)=C\CC[C@@]1(C)O[C@@H]21`, the figure is 2510 nM.
Same read-out and setting: the value for `C=C1C(=O)O[C@H]2[C@H]1CC/C(CO)=C\CC[C@@]1(C)O[C@@H]21` was 5590 nM.
Still for that read-out and setting: as for `C=C1C(=O)O[C@H]2[C@H]1CC/C(COC(=O)/C(=C/c1cc(OC)ccc1OC)c1ccc(C)cc1)=C\CC[C@@]1(C)O[C@@H]21`, the figure is 2950 nM; as for `COC(=O)/C=C/c1cc(OC)ccc1OC`, > 50000 nM.
With `C=C1C(=O)O[C@H]2[C@H]1CC/C(COC(=O)/C(=C/c1cc(OC)ccc1OC)c1ccccc1)=C\CC[C@@]1(C)O[C@@H]21`, half-maximal inhibition in [4] (IC50) required 2010 nM.
On the same count and under the same terms, as for `C=C1C(=O)O[C@H]2[C@H]1CC/C(COC(=O)/C=C/c1ccc(OC(C)=O)cc1)=C\CC[C@@]1(C)O[C@@H]21`, the figure is 1150 nM; as for `C=C1C(=O)O[C@H]2[C@H]1CC/C(COC(=O)/C=C/c1ccccc1C)=C\CC[C@@]1(C)O[C@@H]21`, 1790 nM; as for `C=C1C(=O)O[C@H]2[C@H]1CC/C(COC(=O)/C=C/c1ccc(Br)cc1)=C\CC[C@@]1(C)O[C@@H]21`, 1020 nM.
Same read-out and setting: the value for `C=C1C(=O)O[C@H]2[C@H]1CC/C(COC(=O)/C(=C/c1cc(OC)ccc1OC)c1ccc(Br)cc1)=C\CC[C@@]1(C)O[C@@H]21` was 2010 nM; that for `C=C1C(=O)O[C@H]2[C@H]1CC/C(COC(=O)/C=C/c1c(Br)cccc1Br)=C\CC[C@@]1(C)O[C@@H]21` was 1500 nM.
On the same count and under the same terms, the value for `C=C1C(=O)O[C@H]2[C@H]1CC/C(COC(=O)/C=C/c1cccc(C)c1)=C\CC[C@@]1(C)O[C@@H]21` was 1080 nM.
Take `C=C1C(=O)O[C@H]2[C@H]1CC/C(COC(=O)/C=C/c1ccccc1Br)=C\CC[C@@]1(C)O[C@@H]21`: half-maximal inhibition in test [4] (IC50) was put at 1330 nM.
Same read-out and setting: as for `C=C1C(=O)O[C@H]2[C@H]1CC/C(COC(=O)/C(=C/c1cc(OC)ccc1OC)c1ccc(SC)cc1)=C\CC[C@@]1(C)O[C@@H]21`, the figure is 1870 nM; as for `C=C1C(=O)O[C@H]2[C@H]1CC/C(COC(=O)/C=C/c1ccncc1)=C\CC[C@@]1(C)O[C@@H]21`, 2790 nM.
The same measure, in the same setting: the value for `C=C1C(=O)O[C@H]2[C@H]1CC/C(COC(=O)/C=C/c1ccc(OC)c(OC)c1OC)=C\CC[C@@]1(C)O[C@@H]21` was 1770 nM.
In [4], `C=C1C(=O)O[C@H]2[C@H]1CC/C(COC(=O)/C(=C/c1cc(OC)ccc1OC)CC)=C\CC[C@@]1(C)O[C@@H]21` showed a 50% inhibitory concentration (IC50) of 2250 nM.
On the same count and under the same terms, the value for `C=C1C(=O)O[C@H]2[C@H]1CC/C(COC(=O)/C(=C/c1cc(OC)ccc1OC)c1ccc(OCC)cc1)=C\CC[C@@]1(C)O[C@@H]21` was 1870 nM; that for `C=C1C(=O)O[C@H]2[C@H]1CC/C(COC(=O)/C=C/c1cccc(OC)c1)=C\CC[C@@]1(C)O[C@@H]21` was 1840 nM; that for `C=C1C(=O)O[C@H]2[C@H]1CC/C(COC(=O)/C=C/c1cc(OC)cc(OC)c1)=C\CC[C@@]1(C)O[C@@H]21` was 2020 nM.
On the same count and under the same terms, as for `C=C1C(=O)O[C@H]2[C@H]1CC/C(COC(=O)/C=C/c1c(F)cccc1F)=C\CC[C@@]1(C)O[C@@H]21`, the figure is 1590 nM.
Still for that read-out and setting: the value for `C=C1C(=O)O[C@H]2[C@H]1CC/C(COC(=O)/C=C/c1ccc3ccccc3c1)=C\CC[C@@]1(C)O[C@@H]21` was 1480 nM; that for `C=C1C(=O)O[C@H]2[C@H]1CC/C(COC(=O)/C=C/c1ccccn1)=C\CC[C@@]1(C)O[C@@H]21` was 2290 nM.
For the compound `C=C1C(=O)O[C@H]2[C@H]1CC/C(COC(=O)/C=C/c1cc(OC)c(OC)c(OC)c1)=C\CC[C@@]1(C)O[C@@H]21`, the IC50 in [1] amounted to 1960 nM; in test [2], 860 nM; in test [3], 1390 nM; in test [4], 950 nM; in test [5], 630 nM.
The compound `C=C1C(=O)O[C@H]2[C@H]1CC/C(COC(=O)/C=C/c1ccc(O)c(OC)c1)=C\CC[C@@]1(C)O[C@@H]21` displayed an IC50 in [4] of 2010 nM.
Regarding `COc1ccc(OC)c(/C=C/C(=O)OC/C2=C/CC[C@@]3(C)O[C@H]3[C@H]3OC(=O)[C@@H](C)[C@@H]3CC2)c1`, the IC50 in test [4] was 6800 nM.
Still for that read-out and setting: the value for `C=C1C(=O)O[C@H]2[C@H]1CC/C(COC(=O)/C=C/c1ccc(F)cc1)=C\CC[C@@]1(C)O[C@@H]21` was 1320 nM.
On to `C=C1C(=O)O[C@H]2[C@H]1CC/C(COC(=O)/C=C/c1ccc(OC)cc1OC)=C\CC[C@@]1(C)O[C@@H]21`, for which the IC50 is 1150 nM in test [1]; 800 nM in test [2]; 890 nM in test [3]; 550 nM in test [4]; 1410 nM in [5].
On to `C=C1C(=O)O[C@H]2[C@H]1CC/C(COC(=O)/C=C/c1cccc(OC)c1OC)=C\CC[C@@]1(C)O[C@@H]21`, for which it took 1740 nM to reach half-maximal inhibition in [4] (IC50).
Still for that read-out and setting: the value for `C=C1C(=O)O[C@H]2[C@H]1CC/C(COC(=O)/C=C/c1ccc3c(c1)OCO3)=C\CC[C@@]1(C)O[C@@H]21` was 1800 nM.
Take `C=C1C(=O)O[C@H]2[C@H]1CC/C(COC(=O)/C=C/c1c(OC)cc(OC)cc1OC)=C\CC[C@@]1(C)O[C@@H]21`: the IC50 in test [4] was found to be 1090 nM.
`COC(=O)/C=C/c1c(OC)cccc1OC`: the 50% inhibitory concentration (IC50) in [4] was > 20000 nM.
On the same count and under the same terms, the value for `C=C1C(=O)O[C@H]2[C@H]1CC/C(COC(=O)/C=C/c1ccc(OC)c(OC)c1)=C\CC[C@@]1(C)O[C@@H]21` was 1950 nM; that for `C=C1C(=O)O[C@H]2[C@H]1CC/C(COC(=O)/C=C/c1ccco1)=C\CC[C@@]1(C)O[C@@H]21` was 2250 nM; that for `C=C1C(=O)O[C@H]2[C@H]1CC/C(COC(=O)/C=C/c1cccc(F)c1)=C\CC[C@@]1(C)O[C@@H]21` was 1730 nM.
Same read-out and setting: the value for `C=C1C(=O)O[C@H]2[C@H]1CC/C(COC(=O)/C(=C/c1cc(OC)ccc1OC)c1ccc(C(F)(F)F)cc1)=C\CC[C@@]1(C)O[C@@H]21` was 1980 nM; that for `C=C1C(=O)O[C@H]2[C@H]1CC/C(COC(=O)/C=C/c1ccccc1F)=C\CC[C@@]1(C)O[C@@H]21` was 1800 nM.
